# Activity calls are given as the source filed them. The calls are words filed in the database; no cut-off is given here.
# Legend:
# [1] = molecular target: T1, Receptor tyrosine-protein kinase erbB-2 (Homo sapiens, UniProt P04626); details: BT-474, 0.001 to 1 uM
# [2] = molecular target: Platelet-derived growth factor receptor beta (Homo sapiens, UniProt P09619); test: Inhibition of PDGFRbeta (unknown origin) by ELISA method
# How it was run: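 Phosphotyrosine ELISA with purified kinase (20 ng) and 5 µM ATP in buffer (50 mM HEPES pH 7.4, 20 mM MgCl2, 0.1 mM MnCl2, 0.2 mM Na3VO4, 1 mM DTT), 1 h at 37 °C, DMSO ≤1%. Detection by PY99 antibody, then HRP anti-mouse IgG with o-phenylenediamine, A490. IC50 by Logit from at least three independent tests.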
# cells [3] = details: Homo sapiens, Calu-3, 72 h
# [4] = molecular target: T2, Epidermal growth factor receptor (Homo sapiens, UniProt P00533); details: A-431, 0.001 to 1 uM
# [5] = molecular target: Mast/stem cell growth factor receptor Kit (Homo sapiens, UniProt P10721); test: Inhibition of c-KIT phosphorylation (unknown origin) expressed in human NCI-H526 cells at 0.001 to 1 uM incubated for 2 hrs by Western blot method; format: cell-based
# How it was run: (§1)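 Cells grown to half-confluence and serum-starved 24 h, then treated 2 h at 0.001, 0.01, 0.1 and 1 µM. Afterwards stimulated at 37 °C with 20 ng/ml SCF-1, PDGF-BB or VEGF as appropriate to the receptor. Phosphorylation assessed by western blot.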
# BT-474 [6] = test: Induction of cell cycle arrest in human BT474 cells assessed as accumulation at G2/M phase at 0.001 uM incubated for 12 hrs by propidium iodide staining based flow cytometry (reference value: 14%); format: functional
# BT-474 [7] = test: Induction of apoptosis in human BT474 cells at 0.01 uM incubated for 12 hrs by propidium iodide staining based flow cytometry (reference value: 1%); format: functional
# [8] = AUC (0 to infinity) in Beagle dog at 240 mg/kg, po dosed for 14 days by LC/MS/MS method; format: ADME, organism-based, Canis lupus familiaris; set-up: time infinity, dose 240 mg/kg, route oral; details: plasma
# How it was run: (§2)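 Beagle dogs (n = 6) dosed by oral gavage at 240 mg/kg daily for 14 consecutive days. Blood taken predose and at 0.25–24 h on days 1 and 14, plasma stored at −20 °C, analysed by validated LC/MS/MS. Half-life and AUC by model-independent methods; Cmax and MRT read from concentration–time data.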
# [9] = Antitumor activity against human Calu3 cells xenografted in BALB/cA mouse assessed as tumor growth inhibition at 100 mg/kg, po; format: functional; details: Calu-3, read-out: TGI
# How it was run: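 Female BALB/cA nude mice, 6–7 weeks old, implanted s.c. on midright side with 2×10^6 Calu-3 cells in 0.2 ml PBS. Grouped at 60–150 mm³ tumour volume (6 per treated group, 12 vehicle). Oral dosing in 0.5% CMC with 0.1% Tween-80. Caliper volume = L×W²×0.5; inhibition = (1 − T/C)×100% on relative tumour volume; weight tracked for 21 d.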
# [10] = molecular target: T1, Receptor tyrosine-protein kinase erbB-2; details: BT-474, 0.001 to 1 uM; remark: listed apart in the source
# [11] = Mean residence time in Beagle dog at 240 mg/kg, po dosed for 14 days by LC/MS/MS method; format: ADME, organism-based, Canis lupus familiaris; set-up: dose 240 mg/kg, route oral; details: in vivo
# How it was run: as §2
# BT-474 [12] = test: Induction of cell cycle arrest in human BT474 cells assessed as accumulation at G1 phase at 0.01 uM incubated for 12 hrs by propidium iodide staining based flow cytometry (reference value: 67%); format: functional
# [13] = molecular target: T2, Epidermal growth factor receptor; test: Inhibition of HER1 (unknown origin) assessed as reduction in autophosphorylation by ELISA method
# BT-474 [14] = test: Induction of cell cycle arrest in human BT474 cells assessed as accumulation at S phase at 0.001 uM incubated for 12 hrs by propidium iodide staining based flow cytometry (reference value: 19%); format: functional
# BT-474 [15] = test: Induction of apoptosis in human BT474 cells at 0.001 uM incubated for 12 hrs by propidium iodide staining based flow cytometry (reference value: 1%); format: functional
# BT-474 [16] = test: Induction of apoptosis in human BT474 cells at 10 uM incubated for 12 hrs by propidium iodide staining based flow cytometry (reference value: 1%); format: functional
# BT-474 [17] = test: Induction of cell cycle arrest in human BT474 cells assessed as accumulation at G1 phase at 0.1 uM incubated for 12 hrs by propidium iodide staining based flow cytometry (reference value: 67%); format: functional
# [18] = Cmax in Beagle dog at 240 mg/kg, po administered as single dose measured after 0.25 to 24 hrs post dose by LC/MS/MS method; format: ADME, organism-based, Canis lupus familiaris; set-up: dose 240 mg/kg, route oral; details: in vivo
# How it was run: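 Single oral gavage of 240 mg/kg to beagle dogs (n = 6). Blood sampled at 0.25–24 h, kept on ice, centrifuged within 1 h (1000 × g, 4 °C, 15 min), plasma stored at −20 °C. Drug quantified by validated LC/MS/MS. AUC0–24 from non-compartmental analysis; Cmax and MRT taken directly from concentration–time data.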
# BT-474 [19] = test: Induction of apoptosis in human BT474 cells at 1 uM incubated for 12 hrs by propidium iodide staining based flow cytometry (reference value: 1%); format: functional
# BT-474 [20] = test: Induction of cell cycle arrest in human BT474 cells assessed as accumulation at G2/M phase at 1 uM incubated for 12 hrs by propidium iodide staining based flow cytometry (reference value: 14%); format: functional
# Mus musculus = test: Toxicity in human Calu3 cells xenografted BALB/cA mouse assessed as body weight loss at 200 mg/kg, po measured every other day for 21 days; format: organism-based, Calu-3; set-up: dose 200 mg/kg, route oral; details: in vivo, 504 h
# How it was run: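 Female BALB/cA nude mice, 6–7 weeks old, implanted s.c. on the mid-right flank with 2×10^6 Calu-3 cells in 0.2 ml PBS. At 60–150 mm³ tumour volume, mice randomised into six per treatment group (twelve vehicle controls). Oral dosing in 0.5% CMC aqueous solution with 0.1% Tween-80. Body weight recorded every other day for 21 d.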
# [21] = molecular target: Vascular endothelial growth factor receptor 2 (Homo sapiens, UniProt P35968); test: Inhibition of KDR phosphorylation (unknown origin) expressed in human HUVEC at 0.001 to 1 uM incubated for 2 hrs by Western blot method; format: cell-based
# How it was run: as §1
# MRC5 = test: cells; details: Homo sapiens, MRC5, 72 h
# [22] = Cmax in Beagle dog at 240 mg/kg, po dosed for 14 days by LC/MS/MS method; format: ADME, organism-based, Canis lupus familiaris; set-up: dose 240 mg/kg, route oral; details: in vivo
# How it was run: as §2
# BT-474 [23] = test: Induction of cell cycle arrest in human BT474 cells assessed as accumulation at G1 phase at 10 uM incubated for 12 hrs by propidium iodide staining based flow cytometry (reference value: 67%); format: functional
# [24] = Clearance in Beagle dog at 240 mg/kg, po dosed for 14 days by LC/MS/MS method; format: ADME, organism-based, Canis lupus familiaris; set-up: dose 240 mg/kg, route oral; details: in vivo
# How it was run: as §2
# cells [25] = details: Homo sapiens, SK-OV-3, 72 h
# T1 sequence (P04626 whole entry): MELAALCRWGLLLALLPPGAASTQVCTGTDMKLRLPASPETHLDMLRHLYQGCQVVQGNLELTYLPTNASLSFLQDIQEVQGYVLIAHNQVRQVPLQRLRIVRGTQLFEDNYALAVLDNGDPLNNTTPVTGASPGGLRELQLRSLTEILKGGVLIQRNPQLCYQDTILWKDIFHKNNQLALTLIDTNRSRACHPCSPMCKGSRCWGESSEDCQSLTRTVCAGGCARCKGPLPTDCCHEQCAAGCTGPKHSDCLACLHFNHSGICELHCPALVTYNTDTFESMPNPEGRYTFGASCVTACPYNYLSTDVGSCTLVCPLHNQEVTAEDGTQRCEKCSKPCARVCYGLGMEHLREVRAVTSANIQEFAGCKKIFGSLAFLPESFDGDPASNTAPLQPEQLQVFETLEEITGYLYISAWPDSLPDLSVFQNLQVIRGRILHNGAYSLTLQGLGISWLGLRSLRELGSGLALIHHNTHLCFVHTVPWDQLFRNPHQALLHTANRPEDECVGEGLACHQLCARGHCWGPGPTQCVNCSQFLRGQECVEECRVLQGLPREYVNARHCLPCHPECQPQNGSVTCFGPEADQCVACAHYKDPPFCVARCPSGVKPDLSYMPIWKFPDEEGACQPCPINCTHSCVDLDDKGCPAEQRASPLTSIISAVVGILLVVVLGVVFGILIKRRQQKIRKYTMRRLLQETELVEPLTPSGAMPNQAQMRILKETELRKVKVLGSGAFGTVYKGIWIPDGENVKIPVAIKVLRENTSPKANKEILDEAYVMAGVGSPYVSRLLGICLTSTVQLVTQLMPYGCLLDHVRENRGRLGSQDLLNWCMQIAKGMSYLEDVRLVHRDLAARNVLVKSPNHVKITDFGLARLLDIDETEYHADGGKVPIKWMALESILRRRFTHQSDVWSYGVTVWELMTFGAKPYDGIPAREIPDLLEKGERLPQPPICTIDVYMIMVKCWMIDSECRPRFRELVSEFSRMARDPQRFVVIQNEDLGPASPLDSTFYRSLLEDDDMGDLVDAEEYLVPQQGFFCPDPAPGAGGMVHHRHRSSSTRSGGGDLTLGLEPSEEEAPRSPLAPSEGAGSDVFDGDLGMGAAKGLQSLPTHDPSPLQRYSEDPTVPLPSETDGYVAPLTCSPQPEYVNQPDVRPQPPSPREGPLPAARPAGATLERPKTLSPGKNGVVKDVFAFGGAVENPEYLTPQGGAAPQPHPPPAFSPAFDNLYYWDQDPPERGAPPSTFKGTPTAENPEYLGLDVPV
# T2 sequence (P00533 whole entry): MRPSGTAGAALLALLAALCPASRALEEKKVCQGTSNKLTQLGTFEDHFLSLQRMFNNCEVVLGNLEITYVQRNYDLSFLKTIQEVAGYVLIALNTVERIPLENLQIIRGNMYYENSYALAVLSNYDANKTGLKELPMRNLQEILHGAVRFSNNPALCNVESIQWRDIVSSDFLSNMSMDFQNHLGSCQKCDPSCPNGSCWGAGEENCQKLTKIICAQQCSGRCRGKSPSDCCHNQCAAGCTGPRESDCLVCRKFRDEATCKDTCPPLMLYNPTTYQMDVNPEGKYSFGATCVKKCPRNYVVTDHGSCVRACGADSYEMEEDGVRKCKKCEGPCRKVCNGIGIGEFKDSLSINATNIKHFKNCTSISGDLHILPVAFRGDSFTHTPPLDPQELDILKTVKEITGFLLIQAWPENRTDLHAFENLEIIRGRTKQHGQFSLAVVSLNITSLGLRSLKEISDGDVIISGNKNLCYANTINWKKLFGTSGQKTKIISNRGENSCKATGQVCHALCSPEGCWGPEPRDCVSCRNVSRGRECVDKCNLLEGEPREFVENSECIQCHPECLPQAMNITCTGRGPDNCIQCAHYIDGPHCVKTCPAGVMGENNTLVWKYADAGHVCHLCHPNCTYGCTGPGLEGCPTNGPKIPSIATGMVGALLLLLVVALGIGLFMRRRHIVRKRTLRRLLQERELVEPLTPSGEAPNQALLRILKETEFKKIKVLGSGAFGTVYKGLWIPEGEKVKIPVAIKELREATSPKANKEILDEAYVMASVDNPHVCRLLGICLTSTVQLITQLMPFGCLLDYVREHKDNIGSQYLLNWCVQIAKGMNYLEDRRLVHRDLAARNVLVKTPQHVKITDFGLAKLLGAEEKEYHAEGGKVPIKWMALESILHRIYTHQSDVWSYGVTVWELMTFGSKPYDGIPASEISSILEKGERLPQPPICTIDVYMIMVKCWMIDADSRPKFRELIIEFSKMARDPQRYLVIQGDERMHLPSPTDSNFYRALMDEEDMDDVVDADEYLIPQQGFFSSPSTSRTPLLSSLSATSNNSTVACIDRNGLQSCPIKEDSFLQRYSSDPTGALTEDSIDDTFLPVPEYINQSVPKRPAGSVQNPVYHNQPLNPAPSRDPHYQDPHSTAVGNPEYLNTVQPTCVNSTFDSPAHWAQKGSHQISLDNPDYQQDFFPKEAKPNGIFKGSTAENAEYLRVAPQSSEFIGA
# Sequence of Platelet-derived growth factor receptor beta (P09619 whole entry): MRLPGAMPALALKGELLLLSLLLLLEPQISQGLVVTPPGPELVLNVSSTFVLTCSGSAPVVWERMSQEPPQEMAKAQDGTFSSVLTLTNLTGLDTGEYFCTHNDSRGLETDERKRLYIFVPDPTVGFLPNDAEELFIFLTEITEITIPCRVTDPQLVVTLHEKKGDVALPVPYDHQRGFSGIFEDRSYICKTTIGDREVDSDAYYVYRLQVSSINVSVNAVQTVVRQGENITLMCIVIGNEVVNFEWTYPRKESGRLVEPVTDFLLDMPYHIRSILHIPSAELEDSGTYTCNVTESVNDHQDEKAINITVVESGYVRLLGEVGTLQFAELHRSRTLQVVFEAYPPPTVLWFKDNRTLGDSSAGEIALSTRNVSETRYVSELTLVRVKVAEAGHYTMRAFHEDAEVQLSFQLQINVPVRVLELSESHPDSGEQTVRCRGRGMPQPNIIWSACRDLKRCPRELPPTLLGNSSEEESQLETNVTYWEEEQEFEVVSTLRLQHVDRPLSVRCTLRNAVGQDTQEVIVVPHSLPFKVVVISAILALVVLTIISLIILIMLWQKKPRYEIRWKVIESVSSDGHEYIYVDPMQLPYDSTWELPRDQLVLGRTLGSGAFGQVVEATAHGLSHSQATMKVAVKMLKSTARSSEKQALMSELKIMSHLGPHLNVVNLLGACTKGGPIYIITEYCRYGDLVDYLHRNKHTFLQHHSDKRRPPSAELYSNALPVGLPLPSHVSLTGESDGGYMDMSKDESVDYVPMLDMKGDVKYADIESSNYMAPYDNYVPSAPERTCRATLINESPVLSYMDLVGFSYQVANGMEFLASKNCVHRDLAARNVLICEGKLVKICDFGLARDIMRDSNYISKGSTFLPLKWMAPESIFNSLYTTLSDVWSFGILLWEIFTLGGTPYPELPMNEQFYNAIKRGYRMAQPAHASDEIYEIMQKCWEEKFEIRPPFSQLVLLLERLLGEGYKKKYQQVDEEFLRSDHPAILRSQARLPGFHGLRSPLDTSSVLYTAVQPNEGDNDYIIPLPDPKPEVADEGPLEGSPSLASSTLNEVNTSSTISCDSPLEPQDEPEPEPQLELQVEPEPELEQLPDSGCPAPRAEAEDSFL
# Sequence of Mast/stem cell growth factor receptor Kit (P10721 whole entry): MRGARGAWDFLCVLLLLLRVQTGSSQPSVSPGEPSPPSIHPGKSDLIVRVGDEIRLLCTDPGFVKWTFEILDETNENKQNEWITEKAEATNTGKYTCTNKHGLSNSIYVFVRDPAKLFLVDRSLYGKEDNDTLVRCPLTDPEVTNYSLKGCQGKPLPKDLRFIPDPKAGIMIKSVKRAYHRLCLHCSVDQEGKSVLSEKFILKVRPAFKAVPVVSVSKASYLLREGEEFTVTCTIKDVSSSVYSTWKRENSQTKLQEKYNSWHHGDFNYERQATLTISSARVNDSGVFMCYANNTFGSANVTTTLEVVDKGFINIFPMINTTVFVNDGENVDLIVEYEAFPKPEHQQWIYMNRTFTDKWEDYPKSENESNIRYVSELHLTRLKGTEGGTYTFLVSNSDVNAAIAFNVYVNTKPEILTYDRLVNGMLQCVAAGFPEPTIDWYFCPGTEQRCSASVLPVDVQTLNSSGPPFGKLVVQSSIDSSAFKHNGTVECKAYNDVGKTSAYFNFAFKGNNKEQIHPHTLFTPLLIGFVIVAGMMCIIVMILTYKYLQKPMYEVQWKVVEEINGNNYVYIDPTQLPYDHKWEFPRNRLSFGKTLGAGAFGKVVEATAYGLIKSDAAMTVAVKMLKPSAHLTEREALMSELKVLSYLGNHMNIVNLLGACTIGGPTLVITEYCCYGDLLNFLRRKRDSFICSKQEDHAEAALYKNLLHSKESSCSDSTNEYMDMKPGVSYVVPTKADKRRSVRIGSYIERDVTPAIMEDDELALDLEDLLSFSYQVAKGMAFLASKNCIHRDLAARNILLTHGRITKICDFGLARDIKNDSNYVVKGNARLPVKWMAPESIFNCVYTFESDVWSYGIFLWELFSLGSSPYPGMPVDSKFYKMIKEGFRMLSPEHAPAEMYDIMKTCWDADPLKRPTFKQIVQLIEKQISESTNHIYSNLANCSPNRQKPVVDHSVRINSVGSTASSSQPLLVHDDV
smiles,measurement,setting,value
CN(C)[C@H](CS(C)(=O)=O)c1ccc(-c2ccc3ncnc(Nc4ccc(OCc5cccc(F)c5)c(Cl)c4)c3c2)o1,inhibition,[1],Dose-dependent effect
same,IC50,[2],> 200 µM
same,IC50,cells [3],0.23 µM
same,inhibition,[4],Dose-dependent effect
same,inhibition,[5],inactive
same,Activity,BT-474 [6],14%
same,Activity,BT-474 [7],1%
same,AUC(0-inf),[8],30.6 µg·h/mL
same,inhibition in vivo at 100 mg/kg,[9],68%
same,inhibition,[10],Dose-dependent effect
same,MRT,[11],6.6 h
same,Activity,BT-474 [12],77%
same,IC50,[13],0.0041 µM
same,Activity,BT-474 [14],16%
same,Activity,BT-474 [15],1%
same,Activity,BT-474 [16],11%
same,Activity,BT-474 [17],84%
same,Cmax,[18],3.1 µg/mL
same,Activity,BT-474 [19],5%
same,Activity,BT-474 [20],12%
same,Activity,Mus musculus,Non-toxic
same,inhibition,[21],inactive
same,IC50,MRC5,> 100 µM
same,Cmax,[22],2.9 µg/mL
same,Activity,BT-474 [23],80%
same,CL/F,[24],432 mL/min
same,IC50,cells [25],0.44 µM

# Reference: ChEMBL document CHEMBL3352165 (Eur J Med Chem, 2014)
